Assay results reported in ChEMBL document CHEMBL4480426, “Novel multi-target directed ligands based on annelated xanthine scaffold with aromatic substituents acting on adenosine receptor and monoamine oxidase B. Synthesis, in vitro and in silico studies” (Bioorg Med Chem, 2019).

How the values were obtained:
[1] = Antioxidant activity assessed as increase in total ferric ion reducing activity at 1000 uM using FeCl3.6H2O and TPTZ incubated for 10 mins under dark condition by FRAP assay relative to control; format: functional; set-up: scale not given: the % may be the effect or the level left
In short: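 FRAP reagent made by mixing 10 parts 300 mM acetate buffer pH 3.6, 1 part 10 mM TPTZ in 40 mM HCl and 1 part 20 mM FeCl3·6H2O. Reagent mixed with compound solution, 10 min at room temperature in the dark. Ferrous-TPTZ complex read at 593 nm. Result is absorbance increase versus solvent sample. FeSO4·7H2O standard curve, 37.5–1200 μM.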

Adenosine receptor A1 [2] = molecular target: T1, Adenosine receptor A1 (Homo sapiens, UniProt P30542); experiment: Displacement of [3H]CCPA from recombinant human adenosine A1 receptor expressed in CHO cells; format: cell-based
T1 sequence (P30542 whole entry): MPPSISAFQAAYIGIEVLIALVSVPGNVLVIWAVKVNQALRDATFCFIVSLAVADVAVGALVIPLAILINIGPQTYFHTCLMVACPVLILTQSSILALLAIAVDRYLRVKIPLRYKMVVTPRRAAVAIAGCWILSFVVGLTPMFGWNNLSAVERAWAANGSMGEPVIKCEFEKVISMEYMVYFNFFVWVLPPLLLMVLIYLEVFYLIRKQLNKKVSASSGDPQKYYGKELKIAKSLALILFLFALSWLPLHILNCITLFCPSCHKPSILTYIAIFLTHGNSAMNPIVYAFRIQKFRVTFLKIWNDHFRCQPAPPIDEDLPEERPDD

[3] = molecular target: T2, Adenosine receptor A1 (Homo sapiens) (UniProt P30542); experiment: Displacement of [3H]CCPA from recombinant human adenosine A1 receptor expressed in CHO cells at 1 uM relative to control; format: cell-based
T2 sequence (whole entry): T1 sequence (P30542 whole entry)
In short: (§1)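 Purchased membranes of CHO cells expressing human A1 ([3H]CCPA) or human A3 ([3H]PSB-11). A single high compound concentration is screened first; for potent compounds, full inhibition curves spanning 3 orders of magnitude. At least three independent experiments.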

Adenosine receptor A2a [4] = molecular target: T3, Adenosine receptor A2a (Homo sapiens, UniProt P29274); experiment: Displacement of [3H]MSX2 from recombinant human adenosine A2a receptor expressed in HEK293 cells; format: cell-based
Adenosine receptor A2b = molecular target: T4, Adenosine receptor A2b (Homo sapiens, UniProt P29275); experiment: Displacement of [3H]PSB603 from recombinant human adenosine A2b receptor expressed in HEK293 cells; format: cell-based
T4 sequence (P29275 whole entry): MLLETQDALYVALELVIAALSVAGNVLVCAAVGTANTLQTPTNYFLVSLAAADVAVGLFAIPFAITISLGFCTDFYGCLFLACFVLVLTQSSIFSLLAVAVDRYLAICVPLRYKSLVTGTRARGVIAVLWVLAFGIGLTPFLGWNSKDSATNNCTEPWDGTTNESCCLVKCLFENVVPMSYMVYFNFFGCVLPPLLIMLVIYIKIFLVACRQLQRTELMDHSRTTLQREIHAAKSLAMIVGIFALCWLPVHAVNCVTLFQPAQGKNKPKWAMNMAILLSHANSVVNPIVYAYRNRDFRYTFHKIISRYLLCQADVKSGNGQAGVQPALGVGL

[5] = molecular target: T5, Adenosine receptor A2b (Homo sapiens) (UniProt P29275); experiment: Displacement of [3H]PSB603 from recombinant human adenosine A2b receptor expressed in HEK293 cells at 1 uM relative to control; format: cell-based
T5 sequence (whole entry): T4 sequence (P29275 whole entry)
In short: (§2)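 Purchased membranes of HEK cells expressing human A2A ([3H]MSX-2) or human A2B ([3H]PSB-603). A single high compound concentration is screened first; for potent compounds, full inhibition curves spanning 3 orders of magnitude. At least three independent experiments.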

Adenosine receptor A3 = molecular target: T6, Adenosine receptor A3 (Homo sapiens, UniProt P0DMS8); experiment: Displacement of [3H]PSB11 from recombinant human adenosine A3 receptor expressed in CHO cells; format: cell-based
T6 sequence (P0DMS8 whole entry): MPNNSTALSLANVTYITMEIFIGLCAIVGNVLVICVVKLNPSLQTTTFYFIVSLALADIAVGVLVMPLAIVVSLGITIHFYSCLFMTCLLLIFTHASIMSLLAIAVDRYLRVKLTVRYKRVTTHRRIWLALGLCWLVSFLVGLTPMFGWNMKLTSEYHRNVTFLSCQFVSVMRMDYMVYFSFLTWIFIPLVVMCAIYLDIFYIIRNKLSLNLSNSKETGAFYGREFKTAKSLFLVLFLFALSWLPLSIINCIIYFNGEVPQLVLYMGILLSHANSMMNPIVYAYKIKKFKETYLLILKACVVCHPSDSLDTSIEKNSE

[6] = molecular target: T7, Adenosine receptor A3 (Homo sapiens) (UniProt P0DMS8); experiment: Displacement of [3H]PSB11 from recombinant human adenosine A3 receptor expressed in CHO cells at 1 uM relative to control; format: cell-based; in short: as §1
T7 sequence (whole entry): T6 sequence (P0DMS8 whole entry)

[7] = molecular target: T8, Amine oxidase [flavin-containing] A (Homo sapiens, UniProt P21397); experiment: Inhibition of recombinant human MAOA expressed in baculovirus infected BTI insect cells using p-tyramine as substrate preincubated for 30 mins followed by substrate addition and measured over 45 mins by horseradish peroxidase-Amplex Red-coupled fluorometric assay
T8 sequence (P21397 whole entry): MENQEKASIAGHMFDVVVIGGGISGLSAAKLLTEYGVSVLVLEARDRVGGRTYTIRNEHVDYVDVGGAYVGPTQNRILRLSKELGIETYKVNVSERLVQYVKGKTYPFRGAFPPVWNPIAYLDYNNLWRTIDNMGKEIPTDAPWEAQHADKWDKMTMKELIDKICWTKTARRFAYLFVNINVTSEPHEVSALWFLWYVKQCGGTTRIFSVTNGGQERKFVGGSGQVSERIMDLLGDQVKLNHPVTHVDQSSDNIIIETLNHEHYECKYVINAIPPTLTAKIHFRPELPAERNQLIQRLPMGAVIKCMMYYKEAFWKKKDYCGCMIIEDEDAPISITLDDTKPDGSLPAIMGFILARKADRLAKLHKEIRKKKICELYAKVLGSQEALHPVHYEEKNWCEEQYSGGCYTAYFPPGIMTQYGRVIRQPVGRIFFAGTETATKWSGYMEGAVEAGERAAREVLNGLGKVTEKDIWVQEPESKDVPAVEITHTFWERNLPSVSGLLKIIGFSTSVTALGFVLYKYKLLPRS
In short: (§3)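 Human recombinant MAO-A or MAO-B enzyme. Activity detected fluorometrically with the Amplex Red monoamine oxidase assay.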

[8] = molecular target: T9, Amine oxidase [flavin-containing] B (Homo sapiens, UniProt P27338); experiment: Inhibition of recombinant human MAOB expressed in baculovirus infected BTI insect cells using p-tyramine as substrate preincubated for 30 mins followed by substrate addition and measured over 45 mins by horseradish peroxidase-Amplex Red-coupled fluorometric assay; in short: as §3
T9 sequence (P27338 whole entry): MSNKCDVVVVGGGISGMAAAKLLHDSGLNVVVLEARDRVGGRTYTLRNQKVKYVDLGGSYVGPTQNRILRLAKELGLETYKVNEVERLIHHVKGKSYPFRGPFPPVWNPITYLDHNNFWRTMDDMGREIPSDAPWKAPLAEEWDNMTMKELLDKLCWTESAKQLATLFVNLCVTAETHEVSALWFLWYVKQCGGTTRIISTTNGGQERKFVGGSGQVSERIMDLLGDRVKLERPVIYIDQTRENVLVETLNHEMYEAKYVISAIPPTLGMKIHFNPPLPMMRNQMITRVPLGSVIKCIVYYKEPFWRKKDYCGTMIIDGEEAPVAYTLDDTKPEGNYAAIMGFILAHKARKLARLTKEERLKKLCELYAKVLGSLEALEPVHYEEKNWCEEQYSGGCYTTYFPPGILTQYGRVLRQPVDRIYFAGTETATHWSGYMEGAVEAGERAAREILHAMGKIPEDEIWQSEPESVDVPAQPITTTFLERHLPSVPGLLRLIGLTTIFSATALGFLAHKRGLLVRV

[9] = molecular target: T8, Amine oxidase [flavin-containing] A; experiment: Inhibition of recombinant human MAOA expressed in baculovirus infected BTI insect cells at 1 to 100 uM using p-tyramine as substrate preincubated for 30 mins followed by substrate addition and measured over 45 mins by horseradish peroxidase-Amplex Red-coupled fluorometric assay relative to control; conditions: 0.75 h; in short: as §3
[10] = molecular target: T9, Amine oxidase [flavin-containing] B; experiment: Inhibition of recombinant human MAOB expressed in baculovirus infected BTI insect cells at 1 to 100 uM using p-tyramine as substrate preincubated for 30 mins followed by substrate addition and measured over 45 mins by horseradish peroxidase-Amplex Red-coupled fluorometric assay relative to control; conditions: 0.75 h; in short: as §3
Adenosine receptor A2a [11] = molecular target: T3, Adenosine receptor A2a; experiment: Displacement of [3H]MSX2 from recombinant human adenosine A2a receptor expressed in HEK293 cells at 1 uM relative to control; format: cell-based; in short: as §2
Brain = experiment: Antioxidant activity in rat brain homogenate assessed as inhibition of FeCl2/ascorbic acid-induced lipid peroxidation by measuring reduction in TBARS level at 1000 uM preincubated for 5 mins followed by FeCl2/ascorbic acid addition and measured after 30 mins relative to control; format: functional, tissue-based; set-up: scale not given: the % may be the effect or the level left
In short: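 Rat brain homogenate in 0.9% saline, 10 mg tissue/ml, preincubated 5 min at 37 °C with compound or vehicle. Peroxidation started with 0.5 mM FeCl2 plus 2 mM ascorbic acid (added-solution concentrations). After 30 min, stopped with 0.2% BHT. Thiobarbituric acid reagent added, heated 15 min in boiling water, TBARS extracted into n-butanol and read at 532 nm. Carvedilol as reference.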

Adenosine receptor A1 [12] = molecular target: T10, Adenosine receptor A1 (Rattus norvegicus, UniProt P25099); experiment: Displacement of [3H]CCPA from adenosine A1 receptor in rat brain cortical membranes; format: cell membranes
T10 sequence (P25099 whole entry): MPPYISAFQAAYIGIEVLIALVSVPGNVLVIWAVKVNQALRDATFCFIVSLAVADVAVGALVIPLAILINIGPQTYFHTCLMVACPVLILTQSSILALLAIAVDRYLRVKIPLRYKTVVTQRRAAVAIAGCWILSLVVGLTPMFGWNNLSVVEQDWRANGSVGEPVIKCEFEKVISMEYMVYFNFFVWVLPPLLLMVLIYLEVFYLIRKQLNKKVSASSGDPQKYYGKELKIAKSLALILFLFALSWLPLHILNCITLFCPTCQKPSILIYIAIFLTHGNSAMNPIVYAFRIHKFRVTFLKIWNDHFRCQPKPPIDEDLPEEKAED

HepG2 = experiment: Hepatotoxicity against human HepG2 cells assessed as reduction in cell viability at 100 uM measured after 72 hrs by CellTiter96 Aqueous non-radioactive cell proliferation assay; format: toxicity, cell-based; conditions: hepg2, 72 h
In short: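 HepG2 cells seeded at 1.5×10^4 cells/well in MEM with 4.5 g/L glucose and 10% FBS, grown 24 h at 37 °C, 5% CO2. Compounds diluted in the same medium and applied for 72 h. CellTiter 96 AQueous reagent then added for 2 h, absorbance read at 490 nm. One-way ANOVA with Bonferroni post test.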

T3 sequence (P29274 whole entry): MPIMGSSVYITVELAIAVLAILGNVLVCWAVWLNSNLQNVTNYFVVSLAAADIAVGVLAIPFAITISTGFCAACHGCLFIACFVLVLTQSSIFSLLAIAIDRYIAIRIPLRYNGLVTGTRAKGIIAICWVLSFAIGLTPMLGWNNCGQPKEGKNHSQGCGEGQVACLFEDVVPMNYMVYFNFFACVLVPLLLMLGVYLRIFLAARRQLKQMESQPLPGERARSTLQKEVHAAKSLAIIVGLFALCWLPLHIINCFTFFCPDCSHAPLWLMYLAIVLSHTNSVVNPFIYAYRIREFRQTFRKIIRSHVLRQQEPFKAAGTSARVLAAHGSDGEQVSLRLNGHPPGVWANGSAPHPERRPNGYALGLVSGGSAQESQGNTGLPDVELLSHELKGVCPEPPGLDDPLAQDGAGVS

Row | SMILES | Activity [1] | Ki (Adenosine receptor A1 [2]) | inhibition [3] | Ki (Adenosine receptor A2a [4]) | Ki (Adenosine receptor A2b) | inhibition [5] | Ki (Adenosine receptor A3) | inhibition [6] | IC50 [7] | IC50 [8] | inhibition (INH) [9] | inhibition (INH) [10] | inhibition (Adenosine receptor A2a [11]) | Activity (Brain) | Ki (Adenosine receptor A1 [12]) | Activity (HepG2)
1 | O=C1O[C@H]([C@@H](O)CO)C(O)=C1O | 100% | – | – | – | – | – | – | – | – | – | – | – | – | – | – | –
2 | Cn1c(=O)c2c(nc3n2CCCCN3Cc2ccccc2F)n(C)c1=O | – | > 1000 nM | 11% | 1080 nM | > 1000 nM | 40% | > 1000 nM | 11% | > 1000 nM | > 1000 nM | 14% | 39% | – | – | – | –
3 | Cn1c(=O)c2c(nc3n2CCN3Cc2ccc(Cl)c(Cl)c2)n(C)c1=O | – | > 1000 nM | 1% | > 1000 nM | > 1000 nM | 22% | > 1000 nM | 11% | > 1000 nM | 515 nM | -2% | – | 29% | – | – | –
4 | Cn1c(=O)c2c(nc3n2CCN3Cc2ccc(Cl)cc2)n(C)c1=O | – | > 1000 nM | 23% | > 1000 nM | > 1000 nM | 21% | > 1000 nM | 30% | > 1000 nM | > 1000 nM | 16% | 42% | 42% | – | – | –
5 | Cn1c(=O)c2c(nc3n2CCN3Cc2ccc(F)c(Br)c2)n(C)c1=O | – | > 1000 nM | 6% | > 1000 nM | > 1000 nM | 2% | > 1000 nM | 1% | > 1000 nM | 177 nM | 6% | – | 30% | – | – | –
6 | COc1ccccc1OCCNCC(O)COc1cccc2[nH]c3ccccc3c12 (stereo unspecified) | – | – | – | – | – | – | – | – | – | – | – | – | – | 44.8% | – | –
7 | Cn1c(=O)c2c(nc3n2CCCN3Cc2c(F)cccc2Cl)n(C)c1=O | – | – | – | 189 nM | > 1000 nM | – | > 1000 nM | – | > 100000 nM | 570 nM | 10% | – | – | – | 1550 nM | Toxic
8 | Cn1c(=O)c2c(nc3n2CCN3Cc2cccc(Br)c2)n(C)c1=O | – | 396 nM | – | 369 nM | > 1000 nM | 30% | > 1000 nM | 22% | > 1000 nM | > 1000 nM | 11% | 39% | – | – | – | –
9 | Cc1ccccc1CN1CCCn2c1nc1c2c(=O)n(C)c(=O)n1C | – | – | – | 1020 nM | > 1000 nM | – | > 1000 nM | – | – | > 1000 nM | – | 40% | – | – | 1410 nM | –
